In one data set the test system is PSA. The data set can be described thus: Time required for PSA to hydrolyze 50% (t1/2). The data set is classed as ADME. The following applies: PSA (enzyme).
The next data set has as its system DuPro. The data set can be described thus: Concentration required to kill 50% of tumor cells in PSA nonproducing DuPRO human prostate cancer cell line. It is filed as functional, cell-based.
The test system of data set [1] is LNCaP. Briefly: Concentration required to kill 50% of tumor cells in PSA producing LNCaP human prostate cancer cell line. It is filed as functional, cell-based.
For data set [2], the system named is LNCaP. Briefly: Percentage PSA reduction relative to vehicle control following intraperitoneal injection of conjugate dose for 5 consecutive days to nude mice bearing LNCaP tumor xenografts. The data set is classed as functional, Homo sapiens.
Data set [3] deals with Mus musculus. The data set can be described thus: Maximum nonlethal drug dose which could be administered (ip) to non tumor bearing nude mice for 5 consecutive days. The data set is classed as functional.
Data set [4] has as its system Mus musculus. Briefly: Percentage weight reduction relative to vehicle control following intraperitoneal (ip) injection of conjugate dose for 5 consecutive days to nude mice bearing LNCaP tumor xenografts( 29.3 umol/kg dose). It is filed as functional.
Data set [5] relates to Mus musculus. The data set can be described thus: Percentage weight reduction relative to vehicle control following intraperitoneal (ip) injection of conjugate dose for 5 consecutive days to nude mice bearing LNCaP tumor xenografts( 22.4 umol/kg dose). It is filed as functional.
Data set [6] deals with Mus musculus. The data set can be described thus: Percentage weight reduction relative to vehicle control following intraperitoneal (ip) injection of conjugate dose for 5 consecutive days to nude mice bearing LNCaP tumor xenografts( 21.5 umol/kg dose). It is filed as functional.
For data set [7], the system named is Mus musculus. Briefly: Percentage weight reduction relative to vehicle control following intraperitoneal (ip) injection of conjugate dose for 5 consecutive days to nude mice bearing LNCaP tumor xenografts( 22.7 umol/kg dose). It is filed as functional. The gist of the method: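 Nude mice carrying xenografts of PSA-secreting human prostate LNCaP cells received the conjugate intraperitoneally once daily for 5 consecutive days. Circulating PSA and tumor weight were each expressed as percent reduction against vehicle-treated controls.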

The test system of data set [8] is Mus musculus. Briefly: Percentage weight reduction relative to vehicle control following intraperitoneal (ip) injection of conjugate dose for 5 consecutive days to nude mice bearing LNCaP tumor xenografts(14.8 umol/kg dose). It is filed as functional.
Data set [9] concerns Mus musculus. Briefly: Percentage weight reduction relative to vehicle control following intraperitoneal (ip) injection of conjugate dose for 5 consecutive days to nude mice bearing LNCaP tumor xenografts( 7.6 umol/kg dose). It is filed as functional.

*1 amine or outer side, *2 acyl side, *3 side chain or, on linkers, in order; H or OH if unused. Where a SMILES comes first, the peptide text is derived from it. [ ]: non-standard residue; d: D form. The star is where a group is joined. Doxorubicin(3'-N) = COc1cccc2c1C(=O)c1c(O)c3c(c(O)c1C2=O)C[C@@](O)(C(=O)CO)C[C@@H]3O[C@H]1C[C@H](N*)[C@H](O)[C@H](C)O1; X1 = COc1cccc2c1C(=O)c1c(O)c3c(c(O)c1C2=O)C[C@@](O)(C(=O)CO)C[C@@H]3OC1CC(N*)C(O)C(C)O1; Glutaryl = O=C(CCCC(=O)[*:2])[*:1]; Hyp = O=C(O)[C@@H]1C[C@@H](O)CN1; Chg = N[C@H](C(=O)O)C1CCCCC1; Orn = NCCC[C@H](N)C(=O)O

Turning to `COc1cccc2c1C(=O)c1c(O)c3c(c(O)c1C2=O)C[C@@](O)(C(=O)CO)C[C@@H]3OC1CC(NC(=O)[C@H](CC(C)C)NC(=O)[C@H](CO)NC(=O)[C@H](CCC(N)=O)NC(=O)[C@H](Cc2ccc(O)cc2)NC(=O)[C@H](CO)NC(=O)[C@H](C)NC(=O)[C@H](CCCCN)NC(C)=O)C(O)C(C)O1` (stereo not given in full) (Ac-KASYQSL-X1), the half-life (commonly the time needed for the level to fall by half in the phase considered) in the data set on PSA was 0.5 h. The values for the EC50 in the data set on DuPro and in the data set with LNCaP [1] were 100 µM and 4.8 µM, respectively.
Consider `COc1cccc2c1C(=O)c1c(O)c3c(c(O)c1C2=O)C[C@@](O)(C(=O)CO)C[C@@H]3OC1CC(NC(=O)[C@H](CC(C)C)NC(=O)[C@H](CO)NC(=O)[C@H](CO)NC(=O)[C@H](CO)NC(=O)[C@H](CCC(N)=O)NC(=O)[C@H](Cc2ccc(O)cc2)NC(=O)[C@H](CCCN)NC(C)=O)C(O)C(C)O1` (stereo not given in full) (Ac-[Orn]YQSSSL-X1), for which the Reduction in the data set on LNCaP [2] worked out at 93%; with Mus musculus [4], 80%. The same compound had a half-life with PSA of 2 h. For the same compound, the MTD with Mus musculus [3] is 33 µM/kg. Moreover, the EC50 – broadly, the concentration that produces a half-maximal response – was > 100 µM in the data set on DuPro and 7 µM in the data set with LNCaP [1].
H-ANKISYQSSSTE-OH returned a half-life in the data set with PSA of 1.75 h.
As for `COc1cccc2c1C(=O)c1c(O)c3c(c(O)c1C2=O)C[C@@](O)(C(=O)CO)C[C@@H]3OC1CC(NC(=O)[C@H](CC(C)C)NC(=O)[C@H](CO)NC(=O)[C@H](CCC(N)=O)NC(=O)[C@@H](NC(=O)[C@H](CO)NC(=O)[C@H](C)NC(=O)[C@H](CCCCN)NC(C)=O)C2CCCCC2)C(O)C(C)O1` (stereo not given in full) (Ac-KAS[Chg]QSL-X1), the values for the Reduction with LNCaP [2] and in the data set on Mus musculus [5] were 95% and 73%, respectively. The compound also gave an MTD in the data set with Mus musculus [3] of 29.9 µM/kg.
In the case of `COc1cccc2c1C(=O)c1c(O)c3c(c(O)c1C2=O)C[C@@](O)(C(=O)CO)C[C@@H]3O[C@H]1C[C@H](NC(=O)[C@H](CC(C)C)NC(=O)[C@H](CO)NC(=O)[C@H](CCC(N)=O)NC(=O)[C@@H](NC(=O)[C@H](CO)NC(=O)[C@H](C)NC(=O)[C@@H]2C[C@@H](O)CN2C(=O)CCCC(=O)O)C2CCCCC2)[C@H](O)[C@H](C)O1` (Glutaryl-[Hyp]AS[Chg]QSL-{Doxorubicin(3'-N)}), the Reduction stood at 95% with LNCaP [2] and 87% in the data set with Mus musculus [6]. Further, the MTD with Mus musculus [3] stood at 28.6 µM/kg.
As for Ac-ANKISYQSSSTE-NH2, the half-life in the data set on PSA is > 4 h.
`COc1cccc2c1C(=O)c1c(O)c3c(c(O)c1C2=O)C[C@@](O)(C(=O)CO)C[C@@H]3O[C@H]1C[C@H](NC(=O)[C@H](CC(C)C)NC(=O)[C@H](CO)NC(=O)[C@H](C)NC(=O)[C@H](CO)NC(=O)[C@H](CCC(N)=O)NC(=O)[C@H](Cc2ccc(O)cc2)NC(=O)[C@H](CO)NC(=O)[C@H](C)NC(=O)[C@H](CCCCN)NC(=O)[C@H](CC(N)=O)NC(=O)[C@H](C)NC(C)=O)[C@H](O)[C@H](C)O1` (Ac-ANKASYQSASL-{Doxorubicin(3'-N)}) showed a half-life in the data set on PSA of 0.5 h. The EC50 was > 100 µM in the data set with DuPro and 12.5 µM with LNCaP [1].
Ac-ANKASYQSSSTE-NH2 showed a half-life with PSA of 1.75 h.
Regarding `COc1cccc2c1C(=O)c1c(O)c3c(c(O)c1C2=O)C[C@@](O)(C(=O)CO)C[C@@H]3OC1CC(NC(=O)[C@H](CC(C)C)NC(=O)[C@H](CO)NC(=O)[C@@H](CCC(N)=O)NC(=O)[C@@H](NC(=O)[C@H](CO)NC(=O)[C@H](C)NC(=O)C2CC(O)CN2C(C)=O)C2CCCCC2)C(O)C(C)O1` (stereo not given in full), the figures for the Reduction with LNCaP [2] and in the data set with Mus musculus [7] were 96% and 81%, respectively. The half-life in the data set with PSA worked out at 0.333 h. The same compound yielded an MTD with Mus musculus [3] of 22.7 µM/kg. Moreover, the EC50 was > 100 µM with DuPro and 4.5 µM in the data set with LNCaP [1].
With H-ANKISYQSS-OH, the half-life in the data set on PSA was > 4 h.
In the case of `COc1cccc2c1C(=O)c1c(O)c3c(c(O)c1C2=O)C[C@@](O)(C(=O)CO)C[C@@H]3OC1CC(NC(=O)[C@H](CC(C)C)NC(=O)[C@H](CO)NC(=O)[C@H](CCC(N)=O)NC(=O)[C@H](Cc2ccc(O)cc2)NC(=O)[C@H](CO)NC(=O)[C@H](C)NC(=O)[C@H](CCCN)NC(C)=O)C(O)C(C)O1` (stereo not given in full), the figures for the Reduction with LNCaP [2] and in the data set on Mus musculus [8] were 70% and 57%, respectively. The compound further gave a half-life in the data set with PSA of 0.667 h. Besides, in the data set on Mus musculus [3], the MTD was 29.7 µM/kg. For the same compound, the EC50 in the data set with DuPro was > 100 µM; in the data set with LNCaP [1], 7.3 µM.
`COc1cccc2c1C(=O)c1c(O)c3c(c(O)c1C2=O)C[C@@](O)(C(=O)CO)C[C@@H]3OC1CC(NC(=O)[C@H](N)CC(C)C)C(O)C(C)O1` (stereo not given in full): the values for the Reduction in the data set with LNCaP [2] and with Mus musculus [9] were 10% and -5%, respectively. In addition, the MTD in the data set on Mus musculus [3] came out at 7.6 µM/kg. Also, the results for the EC50 with DuPro and with LNCaP [1] were 14 µM and 6.7 µM, respectively.
As for Ac-ANKISYYSSSTE-NH2, the half-life with PSA amounted to 2.5 h.
